Assay outcomes deposited in PubChem by several laboratories.
In the library only some 4.5% were active in any assay of this set; here they are far more common.
UPR CHOP act: activators of apoptotic CHOP UPR arm, primary screen, cell-based, CHO-CHOP luciferase reporter, luminescence, uHTS | 330,000 compounds, 0.34% hits | activation, % at 10 µM | UPR activation; percent of tunicamycin response over DMSO baseline;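 active = at 10 µM dose, activation of 40% or more, normalized to positive control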;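 note: 100% = tunicamycin at 10 µg/mL and 0% = DMSO alone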
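Assay system: CHO cells with stable CHOP pathway luciferase reporter; Buffer or medium: F12 plus 10% serum; Times: 16-18 h cell attachment, then 6 h compound exposure, 37 °C; Signal: luciferase luminescence; Read-out basis: percent activation relative to tunicamycin control; Control set: tunicamycin high control, DMSO low control.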
XBP1 UPR activ: activators of adaptive XBP1 UPR arm, primary screen, cell-based, CHO-XBP1 luciferase reporter, luminescence, uHTS; activation, % at 20 µM; 330,000 compounds, 0.33% hits; IRE1-XBP1 UPR activation; percent of tunicamycin response, DMSO as zero;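 active = versus positive control, 20 µM dose yields 30% or more activation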;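 note: 100% = tunicamycin at 10 µg/mL and 0% = DMSO only wells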
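Material: CHO cell line with stable XBP1 luciferase reporter; buffer or medium: F12 medium containing 10% fetal bovine serum; compound: single point, 20 µM final compound, 1% DMSO; incubation: 6 h treatment, 37 °C; measured by: glow luminescence from Steady-Glo reagent; evaluation: activation, % of tunicamycin; control set: tunicamycin high, DMSO low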
CHOP inh: inhibitors of CHOP promoter induction, primary screen, cell-based, unfolded protein response, luciferase reporter | CHO-K1 CHOP-promoter luciferase, tunicamycin-induced, 15-18 h | inhibition, % at 10 µM | 220,000 compounds, 3.8% hits;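 active = compounds that reduced the stress-induced luciferase reporter signal by more than about 70% of percent inhibition, limit read from the data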;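 note: 0% = tunicamycin plus vehicle and 100% = wells without tunicamycin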
p97 ATPase inh: inhibitors of human p97 ATPase, primary screen, biochemical; AID 1481, 2009; inhibition, % at 8 µM; 220,000 compounds, 0.42% hits; Transitional endoplasmic reticulum ATPase (Homo sapiens), P55072; recombinant p97 ATPase, Kinase-Glo ATP luminescence, 3 h; in the data active = inhibition above about 15%;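 note: 0% = DMSO vehicle and 100% = wells lacking enzyme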
PfM18AAP inh: PfM18AAP inhibitors, malaria aminopeptidase, primary screen, biochemical, QFRET, recombinant enzyme | AID 1822, 2009 | H-Glu-NHMec fluorogenic cleavage | inhibition, % at 7.35 µM | 290,000 compounds, 1.2% hits;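 active = inhibition above the campaign mean inhibition over all tested compounds plus 3 SD, cut at about 28% in these data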;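 note: 0% = plate median of test compound wells and 100% = 2 mM ZnCl2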
NS3 helicase inh: inhibitors of HCV NS3 helicase, primary screen, biochemical, Cy5 molecular beacon fluorescence | Hepatitis C virus NS3 helicase | NS3 helicase DNA unwinding | inhibition, % at 10.9 µM | 290,000 compounds, 0.56% hits;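 active = inhibition above the mean of all tested compounds plus 3 SD, set per campaign, cut at about 35% in these data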;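 note: 0% = DMSO wells and 100% = thioflavine S control wells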
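Measured by: Cy5 fluorescence, 0 and 60 min reads / Assay system: NS3 helicase fragment of HCV / Control set: low DMSO, high thioflavine S at 110 µM / Times: 1 h reaction at 25 °C, ATP-initiated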
NS3 hel confirm: HCV NS3 helicase inhibitors, retest, confirmation, biochemical, Cy5 molecular beacon fluorescence, triplicate; shares compounds with NS3 helicase inh; NS3 helicase DNA unwinding; inhibition, % at 10.9 µM; 1,600 compounds, 31% hits; AID 1943, 2009;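 active = inhibition above the mean of all tested compounds plus 3 SD, cutoff set per campaign, cut at about 36% in these data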
DNA FID counter: compounds displacing fluorescent DNA intercalator, artefact control for HCV NS3 helicase inhibitor project, biochemical, FID fluorescence, triplicate. shares compounds with NS3 helicase inh. DNA fluorescent intercalator displacement. inhibition, % at 7.9 µM. 1,600 compounds, 4% hits. AID 1945, 2009; in the data active = inhibition above about 37%;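 note: 0% = vehicle and 100% = reference compound; higher means more displacement of ethidium bromide from the DNA hairpin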
FID counter DR: compounds displacing fluorescent intercalator from DNA, dose response, counter-screen for HCV NS3 helicase inhibitor project, biochemical, fluorescence. shares compounds with NS3 helicase inh. AID 2172, 2009. IC50, µM. fluorescent intercalator displacement from DNA. 120 tested, under 10 active; call rule not given here
Active calls of the source: *; . = not tested or not shown.

SMILES	UPR CHOP act	XBP1 UPR activ	CHOP inh	p97 ATPase inh	PfM18AAP inh	NS3 helicase inh	NS3 hel confirm	DNA FID counter	others
O=C(CCN1C(=O)/C(=C\c2cccs2)SC1=S)NC1=NCCS1	2	-3	3	5	4	-10	.	.
O=C(N/N=C/c1ccccc1)c1ccc(NC(=O)c2ccc(F)cc2)cc1	1	3	.	.	-7	38*	-9	1
CC(=O)OC[C@H]1O[C@H](C/C=N/OC[C@@H](O)[C@H]2O[C@@H]3OC(C)(C)O[C@@H]3[C@H]2O)C=C[C@@H]1OC(C)=O	-3	-4	-1	8	7	3	.	.
Cc1ccc(S(=O)(=O)N2Cc3ccccc3CC2C(=O)Nc2cc(C)on2)cc1 (configuration not stated)	4	-2	34	0	3	-10	.	.
COC(=O)c1c(NC(=O)CSc2nc3ccccc3c(=O)n2-c2ccccc2)sc(C)c1C	0	-4	-1	4	15	48*	10	-20
O=S(=O)(Nc1nc2ccccc2nc1NCC1CCCO1)c1ccc(F)cc1 (configuration not stated)	0	0	-14	-3	4	42*	-6	-29
CCCC(c1nnnn1Cc1ccc(OC)cc1)N1CCN(C(=O)c2ccco2)CC1 (configuration not stated)	1	-2	.	.	7	3	.	.
O=C(Nc1ccc(Cl)cc1)C1C2CCCCC21 (configuration not stated)	7	3	.	.	15	9	.	.
O=C1N=c2ccccc2=C1c1sc(Nc2ccc(O)cc2)nc1O	.	.	-22	8	4	72*	27	4
Nc1nc(Nc2ccccc2)nc2c1ncn2[C@@H]1O[C@H](CO)[C@@H](O)[C@H]1O	-1	-3	.	.	.	.	.	.
Cc1c(C(=O)O)cccc1-c1ccc(/C=N/Nc2ccc(Br)cc2)o1	3	-3	37	5	-18	44*	38*	2
CC(=O)C1=C(O)C(=O)N(Cc2ccccc2)C1c1ccc(Br)cc1 (configuration not stated)	2	-6	.	.	6	41*	22	-9
Cc1sc(NC(=O)CSc2nnc(-c3ccccc3)o2)c(C#N)c1C	0	0	54	0	0	38*	-2	-22
COc1ccc(CCN(C)C(=O)CNC(=O)Cc2cccc3ccccc23)cc1OC	-1	-1	.	.	6	4	.	.
O=c1c(C(c2ccc(Cl)cc2)c2c(O)nc3n(c2=O)CCS3)c(O)nc2n1CCS2	0	0	5	9	-7	47*	23	2
COc1ccc(NC(=O)CSc2nnc(-c3cccnc3)s2)cc1	2	-1	.	.	1	-1	.	.
CC1CCc2c(sc(/N=C/c3ccco3)c2C(N)=O)C1 (configuration not stated)	4	-2	19	-9	16	37*	-4	1
O=C(N/N=C/c1cc(Br)cc([N+](=O)[O-])c1O)c1ccc(NC(=O)c2ccc(F)cc2)cc1	1	-1	.	.	1	37*	8	-2
OC(CNCc1ccccc1Cl)C(F)(F)F (configuration not stated)	0	-1	-3	0	4	-8	.	.
COc1cccc(-c2nc(CS(=O)CC(=O)NC3CCCCC3)c(C)o2)c1 (configuration not stated)	-1	1	.	.	-1	3	.	.
